Compound activity (PubChem)
Sampled rows, rich in hits. Any-hit rate of the full collection: about 3.7%.
Kir21 inh: blocks the mouse Kir2.1 inward-rectifier potassium channel. P35561. HEK293-Kir2.1, FluxOR thallium flux fluorescence; active compounds read low. B-score at 10 µM. 0.85% of 310,000 active. AID 1672;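 active means fluorescence ratio B-score at or below minus 3 SD of library scores, with starting-brightness B-score within 2 SD, cut at about -4.2 in these data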;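 further: channel flux triggered by added potassium and thallium sulfate stimulus; B-score of peak minus minimum fluorescence over baseline after thallium stimulus; more negative B-score means stronger Kir2.1 block with less thallium influx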
hERG protect: shields human hERG channel from block by proarrhythmic agents | CHO-hERG, FluxOR thallium flux, dofetilide IC70 present | 0.51% of 310,000 active | activation (rescue from dofetilide block), less the hit threshold, % at 10 µM | Q12809;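 active means activation above the mean of controls blocked by dofetilide plus 5 SD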;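 further: thallium influx through hERG after potassium depolarization seen as dye fluorescence rise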
Target sequence (Q12809 whole entry, looked up): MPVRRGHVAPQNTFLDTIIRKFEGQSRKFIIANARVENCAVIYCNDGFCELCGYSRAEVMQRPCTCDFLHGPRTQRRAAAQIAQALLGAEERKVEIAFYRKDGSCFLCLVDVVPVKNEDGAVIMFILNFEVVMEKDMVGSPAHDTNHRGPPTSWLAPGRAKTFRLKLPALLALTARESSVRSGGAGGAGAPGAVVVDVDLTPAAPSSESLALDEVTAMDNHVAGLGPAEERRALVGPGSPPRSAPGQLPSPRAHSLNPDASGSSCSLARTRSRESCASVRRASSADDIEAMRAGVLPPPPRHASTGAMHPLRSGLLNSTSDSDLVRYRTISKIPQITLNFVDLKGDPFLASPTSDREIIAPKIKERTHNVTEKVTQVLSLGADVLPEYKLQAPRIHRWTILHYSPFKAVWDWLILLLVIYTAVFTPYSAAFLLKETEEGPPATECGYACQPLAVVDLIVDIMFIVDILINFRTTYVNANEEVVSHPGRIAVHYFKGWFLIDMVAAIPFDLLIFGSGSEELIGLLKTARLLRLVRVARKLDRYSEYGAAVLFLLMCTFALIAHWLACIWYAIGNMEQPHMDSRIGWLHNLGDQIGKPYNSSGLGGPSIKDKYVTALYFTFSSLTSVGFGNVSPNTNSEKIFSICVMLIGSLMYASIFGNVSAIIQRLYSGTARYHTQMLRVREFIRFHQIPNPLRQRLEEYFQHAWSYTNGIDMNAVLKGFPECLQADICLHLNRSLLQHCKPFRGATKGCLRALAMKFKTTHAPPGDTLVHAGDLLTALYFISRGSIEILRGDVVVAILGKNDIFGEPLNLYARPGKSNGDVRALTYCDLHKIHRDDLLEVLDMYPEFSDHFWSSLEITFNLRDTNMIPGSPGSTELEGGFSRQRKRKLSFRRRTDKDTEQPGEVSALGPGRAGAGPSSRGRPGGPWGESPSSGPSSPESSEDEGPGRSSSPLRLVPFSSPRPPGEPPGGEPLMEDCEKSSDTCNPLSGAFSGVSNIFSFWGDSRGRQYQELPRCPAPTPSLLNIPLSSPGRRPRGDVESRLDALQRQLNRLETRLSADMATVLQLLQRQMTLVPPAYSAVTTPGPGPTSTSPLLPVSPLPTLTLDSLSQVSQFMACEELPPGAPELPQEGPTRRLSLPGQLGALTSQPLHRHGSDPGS
KCNK3 block: human KCNK3 channel inhibition, primary screen; O14649; CHO-KCNK3 thallium flux, FluxOR fluorescence; active compounds read low; B-score at 10 µM; 0.84% of 340,000 active; AID 602410;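 active means B-score under library mean minus 4 SD, starting fluorescence ratio at most library mean plus 5 SD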;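 further: more negative B-score means stronger inhibition of thallium flux through KCNK3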
KCNQ1 inh: human KCNQ1 channel inhibition. CHO-K1 KCNQ1, FluxOR thallium flux fluorescence; active compounds read high. 1.3% of 310,000 active. B-score at 10 µM;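 active means compounds whose thallium flux B-score, printed positive for inhibition, exceeds three library SD while starting fluorescence stays within three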;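 further: channel opened by potassium depolarization with thallium stimulus after 20 min compound exposure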
KCNK9 block: human KCNK9 channel inhibition; Q9NPC2; HEK293 KCNK9, FluxOR thallium flux fluorescence; active compounds read low; B-score at 10 µM; 1.2% of 310,000 active; AID 488922;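 active means ratio B-score over 3 SD below the library mean, with starting fluorescence within 5 SD of its mean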;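 further: negative B-score means less thallium flux so channel inhibition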
KCNQ1 act: potentiates or activates the human KCNQ1 potassium channel. P51787. CHO-K1 KCNQ1, thallium flux FluxOR fluorescence; active compounds read high. B-score at 10 µM. 0.35% of 310,000 active;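 active means fluorescence ratio B-score, a plate-corrected score, at least three library SD, with initial intensity B-score within 5 SD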
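Schedule – 37 °C overnight plating, 90-min dark dye load, 20-min compound pretreatment · System – stable KCNQ1 CHO-K1 line · Probe or stimulus – thallium- and potassium-containing depolarizing buffer · Measured by – kinetic FluxOR fluorescence, 10 s baseline plus 110 s post-stimulus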
An asterisk follows results filed as active; i = inactive; nt = not tested or not shown; ! = a repeat was not active.

SMILES	Kir21 inh	hERG protect	KCNK3 block	KCNQ1 inh	KCNK9 block	KCNQ1 act
COc1ccc(-c2noc(CCC(=O)NCCCN3CCN(c4ccc(F)cc4)CC3)n2)cc1	0.9	-11.5	i	i	i	i
CCN(CC)CCn1c(OC)cc(=O)[nH]c1=O	0.41	-6.4	i	i	i	7*
CC(=O)NCCC(=O)Nc1ccc(C)c(F)c1	-1.1	5.4*	i	i	i	i
CN(CCC1CCOCC1)C(=O)CC1C(=O)NCCN1Cc1ccccc1F (configuration not stated)	-1.24	-5.2	i	i	i	i
CCN1CCN(CCNC(=O)c2ccc(/C=C3\Sc4ccccc4N(Cc4ccccc4F)C3=O)cc2)CC1	-4.71*	-31.2	i	7*	i	i
CCOC(=O)C1=CN(CC2CCCCC2)CCC1=O	nt	nt	i	nt	nt	nt
CC1(C)N=C(N)NC(Nc2cccc(Br)c2)=N1	0.07	-6.3	i	i	i	9*
CC1(CCc2ccccc2)NC(=S)N(c2ccc(Cl)cc2)N1 (configuration not stated)	0.68	-5.9	i	i	i	i
CC(C)C(C)NC(=O)CSc1nc2scc(-c3ccco3)c2c(=O)n1-c1ccccc1 (configuration not stated)	-0.26	-4.3	i	i	-6.81*	i
O=C(Nc1ncc([N+](=O)[O-])s1)c1cccs1	1.81	-5.4	i	6*!	i	i
CCOC(=O)c1c(C)nc2sc3c(=O)n(-c4ccc(C)cc4)cnc3c2c1-c1ccc(OC)cc1	0.7	-5.0	i	i	i	i
COC(=O)c1c(C)oc(C)c1S(=O)(=O)NCc1ccc(Cl)cc1Cl	-5.13*	-3.5	i	i	-7.51*	i
O=C(Nc1cc(C(F)(F)F)ccc1Cl)C(Sc1ccccn1)c1ccccc1 (configuration not stated)	1.16	3.1	i	i	-8.09*	i
CCOc1ccccc1NC(=O)Cc1coc2cc(C)ccc12	-5.01*	-6.7	i	i	i	i
Cc1cc(NC(=O)c2ccc(C)c(C)c2)no1	-1.43	-1.3	i	i	i	i
O=C(COc1ccc(Br)cc1)NCCCN1CCCC1=O	nt	nt	i	nt	nt	nt
CC(=O)c1ccc(NC(=O)c2ccc(NC(=O)c3ccco3)cc2)cc1	0.04	-5.3	i	i	i	i
C=CCn1c(SCC(=O)NC(C)(C)C)nnc1-c1ccccc1O	0.26	-8.6	i	i	i	i
COc1cc2c(cc1NC(=S)Nc1cccc(C(F)(F)F)c1)oc1ccccc12	1.16	-21.4	i	7*	i	i
Cc1cc(F)ccc1S(=O)(=O)Nc1ccc(O)c(Sc2ncn[nH]2)c1	-1.53	-2.3	i	i	i	i
O=C(c1cccc(S(=O)(=O)N2CCCc3ccccc32)c1)N1CCN(c2ccccc2)CC1	nt	nt	-9.52*	nt	nt	nt
Cc1cc(C)n(-c2nnc(C)n2/N=C/c2ccccc2OCc2ccccc2Cl)n1	-0.59	-20.2	i	i	-7.06*	i
CC1CCC2(CC1)NC(=O)N(CC(=O)NCc1ccc(F)cc1)C2=O (configuration not stated)	nt	nt	i	nt	nt	nt
COc1ccc(CN(C)C(=O)c2ccc(OCC(=O)N3CCOCC3)c(OC)c2)cc1	nt	nt	i	nt	nt	nt
O=C(NCCCn1ccnc1)/C(=C\c1ccccc1Cl)NC(=O)c1ccccc1	0.17	-6.8	i	i	i	i
O=C(c1cccc(S(=O)(=O)Nc2cccc(C(F)(F)F)c2)c1)N1CCCCC1	-0.26	-9.9	i	i	i	i
O=C1c2ccccc2C(=O)N1Cc1nc2ccccc2c(=O)n1CCCn1ccnc1	-3.4	9.8*	i	i	i	i
COc1ccc2c(c1)N(S(=O)(=O)c1ccccc1)CCC2=O	-6.51*	-4.2	i	i	i	i
O=C(NCCN1CCOCC1)c1cccc(S(=O)(=O)N2CCCCCC2)c1	-0.46	7.2*	i	i	i	i
COc1ccc(CC(=O)N(c2ccccc2)c2nc(C)cs2)cc1	-5.54*	-10.8	i	i	i	i
